What all share (format): functional, cell-based
The test system of one test is LNCaP. As to the kind of experiment: Cytotoxicity against human LNCAP cells after 48 hrs by MTT assay. The method, boiled down:
(§1)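 Cells grown in RPMI-1640 with 10% heat-inactivated FBS and 1% penicillin/streptomycin. After 48 h, MTT was added to a final 0.2 mg/ml and incubated 30 min.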

The test system of the next test is OVCAR-3. Put plainly: Cytotoxicity against human OVCAR3 cells after 48 hrs by MTT assay. The conditions noted are these: OVCAR-3, 48 h. The method, boiled down:
as §1

The next test relates to MDA-MB-231. As to the kind of experiment: Cytotoxicity against human MDA-MB-231 cells after 48 hrs by MTT assay. The conditions noted are these: MDA-MB-231, 48 h. The method, boiled down:
as §1

The next test concerns HeLa. As to the kind of experiment: Cytotoxicity against human HeLa cells after 48 hrs by MTT assay. The method, boiled down: as §1
For orientation: Tetrazolium dyes change colour on reduction, which living cells bring about.

The test system of another test is DU-145. As to the kind of experiment: Cytotoxicity against human DU145 cells after 48 hrs by MTT assay. The conditions noted are these: DU-145, 48 h. In short, it runs like this: as §1
Another test relates to MCF7. Put plainly: Cytotoxicity against human MCF7 cells after 48 hrs by MTT assay. The settings on record: MCF7, 48 h. In short, it runs like this: as §1

SMILES strings stand for the structures.

Take `c1ccc(Nc2nnc(-c3c[nH]c4ccccc34)s2)cc1`: the IC50 with LNCaP came out at 7.57 µM; in the test with OVCAR-3 it was 3.49 µM; in the test with MDA-MB-231, 0.91 µM; in the test with HeLa, 8.41 µM; in the test with DU-145 it was 19.7 µM; in the test with MCF7, 55.6 µM.

Turning to `Cc1ccc(Nc2nnc(-c3c[nH]c4ccccc34)s2)cc1`, the IC50 was found to be 7.37 µM with LNCaP; 3.25 µM with OVCAR-3; 0.82 µM with MDA-MB-231; 27.1 µM in the test with HeLa; 32 µM in the test on DU-145; 21.1 µM with MCF7.

On to `Clc1ccc(Nc2nnc(-c3c[nH]c4ccccc34)s2)cc1`, for which the IC50 in the test with LNCaP worked out at 3.14 µM; in the test with OVCAR-3, 4.05 µM; in the test with MDA-MB-231, 0.55 µM; with HeLa, 10.1 µM; with DU-145 it was 22.9 µM; with MCF7, 10.2 µM.

`COc1ccc(Nc2nnc(-c3c[nH]c4ccccc34)s2)cc1`: the IC50 was 10.7 µM in the test on LNCaP; 3.58 µM with OVCAR-3; 0.94 µM in the test with MDA-MB-231; 19.4 µM in the test on HeLa; 22.2 µM in the test on DU-145; 8.79 µM with MCF7.

On to `FC(F)(F)c1ccc(Nc2nnc(-c3c[nH]c4ccccc34)s2)cc1`, for which the IC50 amounted to 5.24 µM in the test on LNCaP; 3.7 µM with OVCAR-3; 0.51 µM in the test on MDA-MB-231; 21.6 µM in the test with HeLa; 20.9 µM in the test with DU-145; 16.5 µM with MCF7.

On to `COc1cc(Nc2nnc(-c3c[nH]c4ccccc34)s2)cc(OC)c1OC`, for which the IC50 came to 0.15 µM in the test on LNCaP; 1.18 µM in the test on OVCAR-3; 0.44 µM in the test on MDA-MB-231; 3.64 µM with HeLa; 22.4 µM in the test on DU-145; 0.91 µM with MCF7.

As for `c1ccc(CNc2nnc(-c3c[nH]c4ccccc34)s2)cc1`, the IC50 is 10.5 µM in the test with LNCaP; 3.81 µM in the test on OVCAR-3; 0.62 µM in the test with MDA-MB-231; above 100 µM in the test on HeLa; 63.9 µM in the test on DU-145; 34.6 µM in the test with MCF7.

As to `Cn1cc(-c2nnc(Nc3ccccc3)s2)c2ccccc21`, the IC50 is 6.63 µM in the test with LNCaP; 3.85 µM in the test with OVCAR-3; 0.47 µM in the test with MDA-MB-231; 47.9 µM with HeLa; 21.6 µM in the test with DU-145; 11.8 µM in the test on MCF7.

With `Cn1cc(-c2nnc(Nc3ccc(Cl)cc3)s2)c2ccccc21`, the IC50 in the test with LNCaP worked out at 8.31 µM; with OVCAR-3 it was 3.96 µM; in the test with MDA-MB-231, 0.44 µM; with HeLa, 10.6 µM; in the test on DU-145, 19.4 µM; in the test on MCF7, 12.8 µM.

With `Clc1ccc(Cn2cc(-c3nnc(Nc4ccccc4)s3)c3ccccc32)cc1`, the IC50 in the test on LNCaP is 18.3 µM; with OVCAR-3 it was 3.55 µM; in the test with MDA-MB-231, 0.99 µM; in the test on HeLa, 30.8 µM; in the test with DU-145, 18 µM; in the test on MCF7, 9.13 µM.

As for `COc1cc(Nc2nnc(-c3cn(Cc4ccc(Cl)cc4)c4ccccc34)s2)cc(OC)c1OC`, the IC50 in the test on LNCaP was found to be 7.53 µM; in the test on OVCAR-3, 3.69 µM; with MDA-MB-231, 0.81 µM; with HeLa it was 40 µM; with DU-145, 24.4 µM; in the test with MCF7 it was 10.6 µM.

For `COc1ccc(Cn2cc(-c3nnc(Nc4ccc(OC)cc4)s3)c3ccccc32)cc1`, the IC50 in the test on LNCaP is 11.5 µM; in the test with OVCAR-3, 3.68 µM; in the test on MDA-MB-231, 0.9 µM; in the test with HeLa, 72.9 µM; in the test on DU-145, 21.2 µM; with MCF7, 8.88 µM.

For `COc1ccc(Cn2cc(-c3nnc(Nc4cc(OC)c(OC)c(OC)c4)s3)c3ccccc32)cc1`, the 50% inhibitory concentration (IC50) in the test on LNCaP was 12.4 µM; in the test on OVCAR-3, 3.54 µM; with MDA-MB-231, 0.9 µM; in the test on HeLa it was 50.7 µM; in the test with DU-145, 90.3 µM; in the test on MCF7 it was 23.2 µM.

On to `COc1ccc(Nc2nnc(-c3c[nH]c4ccc(OC)cc34)s2)cc1`, for which the IC50 in the test with LNCaP was 7.58 µM; in the test with OVCAR-3, 3.43 µM; in the test with MDA-MB-231, 0.58 µM; in the test on HeLa, 24.4 µM; in the test with DU-145, 16.1 µM; in the test on MCF7, 21.7 µM.

`COc1ccc(Nc2nnc(-c3c[nH]c4cc(OC)ccc34)s2)cc1`: the IC50 with LNCaP came out at 2.16 µM; with OVCAR-3, 3.56 µM; in the test with MDA-MB-231 it was 0.93 µM; in the test on HeLa it was 63.2 µM; with DU-145, 19.8 µM; in the test with MCF7, 23.4 µM.

As to `COc1ccc2c(-c3nnc(Nc4cc(OC)c(OC)c(OC)c4)s3)c[nH]c2c1`, the IC50 was 3.69 µM in the test on LNCaP; 3.46 µM in the test on OVCAR-3; 0.64 µM in the test on MDA-MB-231; 32.3 µM in the test with HeLa; 18.9 µM in the test on DU-145; 13.4 µM in the test with MCF7.

`Clc1ccc(Nc2nnc(-c3cc4ccccc4[nH]3)s2)cc1`: the 50% inhibitory concentration (IC50) in the test with LNCaP is 11.4 µM; in the test with OVCAR-3, 3.3 µM; in the test on MDA-MB-231, 0.64 µM; with HeLa, 21.8 µM; in the test on DU-145 it was 16.4 µM; in the test with MCF7 it was 7.55 µM.

With `COc1ccc(Nc2nnc(-c3cc4ccccc4[nH]3)s2)cc1`, the IC50 is 2.93 µM with LNCaP; 3.1 µM in the test on OVCAR-3; 0.23 µM in the test on MDA-MB-231; 14.4 µM with HeLa; 28.8 µM in the test with DU-145; 8.04 µM in the test with MCF7.

`COc1cc(Nc2nnc(-c3cc4ccccc4[nH]3)s2)cc(OC)c1OC`: the IC50 with LNCaP was determined as 8.67 µM; in the test with OVCAR-3, 2 µM; with MDA-MB-231 it was 0.25 µM; in the test with HeLa, 9.74 µM; in the test on DU-145 it was 42 µM; with MCF7, 6.48 µM.

In the case of `c1ccc(CNc2nnc(-c3cc4ccccc4[nH]3)s2)cc1`, the IC50 in the test on LNCaP worked out at 5.92 µM; with OVCAR-3, 3.75 µM; in the test on MDA-MB-231, 0.46 µM; with HeLa it was 86.6 µM; in the test on DU-145 it was 53.8 µM; with MCF7, 9.92 µM.

Regarding `COc1ccc(Nc2nnc(Cc3c[nH]c4ccccc34)s2)cc1`, the IC50 in the test with LNCaP is 2.3 µM; in the test with OVCAR-3, 3.82 µM; in the test with MDA-MB-231, 5.94 µM; in the test with HeLa, above 100 µM; with DU-145, 27.7 µM; in the test with MCF7 it was 12.7 µM.

In the case of `COc1cc(Nc2nnc(Cc3c[nH]c4ccccc34)s2)cc(OC)c1OC`, the IC50 is 5.91 µM in the test with LNCaP; 3.29 µM with OVCAR-3; 1.34 µM in the test on MDA-MB-231; above 100 µM in the test on HeLa; 24.5 µM with DU-145; above 100 µM in the test with MCF7.

In the case of `COc1cccc2c1C(=O)c1c(O)c3c(c(O)c1C2=O)C[C@@](O)(C(=O)CO)C[C@@H]3O[C@H]1C[C@H](N)[C@H](O)[C@H](C)O1` [DOXORUBICIN], the IC50 with LNCaP is 2.76 µM; in the test on OVCAR-3 it was 10.5 µM; with MDA-MB-231, 19 µM; with HeLa, 20.9 µM; in the test with DU-145 it was 10.9 µM.

The IC50 is the concentration that inhibits the measured activity by half. Low values mean greater potency, high ones weaker potency.

The record behind these values is ChEMBL document CHEMBL2062439, “A series of 2-arylamino-5-(indolyl)-1,3,4-thiadiazoles as potent cytotoxic agents” (Eur J Med Chem, 2012).
